Results as given in PubChem BioAssay AID488775 (The Scripps Research Institute Molecular Screening Center, 2010).
Active and inactive are the calls of the source.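 How the source made its calls: active means inhibition of the reporter signal above 10%; inactive means the rest.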

System: GAL4DBD-VP16 transactivation domain fusion (Human herpesvirus 1 VP16)
Test: GAL4-VP16 transactivation inhibitors, confirmation, counter-screen for LRH1 inverse agonist project, cell-based, luminescence, HEK293T, powder samples (AID 488775)
Conditions: HEK293T GAL4-VP16 UAS-luciferase reporter, 18-24 h; at 5 µM; hits give high values
How it was run: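 Material: HEK293T cells with GAL4–VP16 fusion and UAS-luciferase reporter; control set: DMSO vehicle wells; measured by: luminescence from luciferase; doses: one dose, 5 µM nominal; read-out basis: percent inhibition from averaged fold change relative to DMSO vehicle wells; repeats: three replicates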

Structure (SMILES) | inhibition
O=c1cc(N2CCN(c3cccc(C(F)(F)F)c3)CC2)n(Cc2ccccc2)c(=O)n1C1CCCCC1 | -1% (inactive)
O=C(c1ccccc1)N1CCN(c2cc(=O)n(C3CCCCC3)c(=O)[nH]2)CC1 | 8% (inactive)
O=c1cc(N2CCCC2)[nH]c(=O)n1C1CCCCC1 | -6% (inactive)
CCn1c(=O)cc(N2CCN(C(=O)c3ccco3)CC2)[nH]c1=O | 0% (inactive)
O=c1cc(N2CCN(c3ccc(F)cc3)CC2)[nH]c(=O)n1C1CCCCC1 | -9% (inactive)
O=c1cc(N2CCN(C3CCCCC3)CC2)[nH]c(=O)n1C1CCCCC1 | 0% (inactive)
C=CCn1c(N2CCN(c3cccc(C(F)(F)F)c3)CC2)cc(=O)n(C2CCCCC2)c1=O | 20%
CCn1c(=O)cc(N2CCN(Cc3ccccc3)CC2)[nH]c1=O | -10% (inactive)
O=c1cc(N2CCN(C(c3ccccc3)c3ccccc3)CC2)[nH]c(=O)n1C1CCCCC1 | 11% (inactive)
CC(C)Cn1c(=O)cc(N2CCN(c3cccc(C(F)(F)F)c3)CC2)[nH]c1=O | 8% (inactive)
O=c1cc(N2CCOCC2)[nH]c(=O)n1C1CCCCC1 | 9% (inactive)
Cc1cc(C)cc(N2CCN(c3cc(=O)n(C4CCCCC4)c(=O)[nH]3)CC2)c1 | -6% (inactive)
O=c1cc(N2CCN(c3ncccc3C(F)(F)F)CC2)[nH]c(=O)n1C1CCCCC1 | 13%
O=c1cc(N2CCN(c3ccc(C(F)(F)F)cc3)CC2)[nH]c(=O)n1C1CCCCC1 | -5% (inactive)
O=c1cc(N2CCN(c3nccc4occc34)CC2)[nH]c(=O)n1C1CCCCC1 | -4% (inactive)
O=c1cc(N2CCCCC2)[nH]c(=O)n1C1CCCCC1 | 0% (inactive)
CC1CCN(c2cc(=O)n(Cc3ccc(F)cc3)c(=O)[nH]2)CC1 | -7% (inactive)
O=c1cc(N2CCN(c3cc(Cl)cc(Cl)c3)CC2)[nH]c(=O)n1C1CCCCC1 | 1% (inactive)
O=c1cc(N2CCN(c3cccc(C(F)(F)F)c3)CC2)[nH]c(=O)n1C1CCCCC1 | -6% (inactive)
O=c1cc(N2CCN(c3cccc(Cl)n3)CC2)[nH]c(=O)n1C1CCCCC1 | -7% (inactive)

Structure (SMILES) | inhibition
O=c1cc(N2CCN(Cc3ccc(Cl)cc3)CC2)[nH]c(=O)n1C1CCCCC1 | -4% (inactive)
O=c1cc(N2CCN(c3ncccc3Cl)CC2)[nH]c(=O)n1C1CCCCC1 | 16%
O=c1cc(N2CCN(c3cccc(C(F)(F)F)c3)CC2)[nH]c(=O)n1-c1ccccc1 | -3% (inactive)
O=c1cc(N2CCN(c3cccc(Cl)c3)CC2)[nH]c(=O)[nH]1 | 3% (inactive)
COc1ccc(N2CCN(c3cc(=O)n(C4CCCCC4)c(=O)[nH]3)CC2)cc1 | 1% (inactive)
O=c1cc(N2CCN(c3ccccc3C(F)(F)F)CC2)[nH]c(=O)n1C1CCCCC1 | 14%
O=c1cc(N2CCN(c3cccc(Cl)c3Cl)CC2)[nH]c(=O)n1C1CCCCC1 | -5% (inactive)
Cn1c(=O)cc(N2CCN(c3ccc(F)cc3)CC2)[nH]c1=O | -13% (inactive)
O=c1cc(N2CCN(c3cccc(C(F)(F)F)c3)CC2)[nH]c(=O)n1Cc1ccccc1 | 6% (inactive)
Cc1ccc(Cl)cc1N1CCN(c2cc(=O)n(C3CCCCC3)c(=O)[nH]2)CC1 | 0% (inactive)
O=c1cc(N2CCN(c3ccccn3)CC2)[nH]c(=O)n1C1CCCCC1 | -8% (inactive)
C=CCN1CCN(c2cc(=O)n(C3CCCCC3)c(=O)[nH]2)CC1 | -48% (inactive)
O=c1cc(N2CCN(c3cc(C(F)(F)F)ccn3)CC2)[nH]c(=O)n1C1CCCCC1 | -12% (inactive)
CCn1c(=O)cc(N2CCN(c3ccccc3)CC2)[nH]c1=O | -7% (inactive)
Cn1c(=O)cc(N2CCN(c3cccc(Cl)c3)CC2)[nH]c1=O | -1% (inactive)
O=c1cc(N2CCN(c3ccccc3)CC2)[nH]c(=O)n1C1CCCCC1 | -16% (inactive)
O=c1cc(N2CCN(c3cccc(Cl)c3)CC2)[nH]c(=O)n1C1CCCCC1 | 1% (inactive)
O=c1cc(N2CCN(c3nc(-c4ccccc4)ns3)CC2)[nH]c(=O)n1C1CCCCC1 | -27% (inactive)
O=c1cc(N2CCN(CCN3CCOCC3)CC2)[nH]c(=O)n1C1CCCCC1 | 26%
CCN1CCN(c2cc(=O)n(C3CCCCC3)c(=O)[nH]2)CC1 | 0% (inactive)

Structure (SMILES) | inhibition
O=c1cc(N2CCN(c3ccccc3)CC2)[nH]c(=O)n1Cc1ccc(F)cc1 | -5% (inactive)
O=c1cc(N2CCN(c3ccnc4cc(Cl)ccc34)CC2)[nH]c(=O)n1C1CCCCC1 | 7% (inactive)
O=C(c1ccco1)N1CCN(c2cc(=O)n(C3CCCCC3)c(=O)[nH]2)CC1 | 17%
O=c1cc(N2CCN(Cc3ccc4c(c3)OCO4)CC2)[nH]c(=O)n1C1CCCCC1 | -5% (inactive)
CCOC(=O)N1CCN(c2cc(=O)n(C3CCCCC3)c(=O)[nH]2)CC1 | -6% (inactive)
O=c1cc(N2CCN(c3ccccc3Cl)CC2)[nH]c(=O)n1C1CCCCC1 | 1% (inactive)
CCn1c(=O)cc(N2CCN(c3cccc(C(F)(F)F)c3)CC2)[nH]c1=O | 1% (inactive)
COC(=O)C1CCN(c2cc(=O)n(C3CCCCC3)c(=O)[nH]2)CC1 | -12% (inactive)
N#CCn1c(N2CCN(c3cccc(C(F)(F)F)c3)CC2)cc(=O)n(C2CCCCC2)c1=O | 2% (inactive)
CCn1c(=O)cc(N2CCN(c3cccc(Cl)c3)CC2)[nH]c1=O | 5% (inactive)
C=CCn1c(=O)cc(N2CCN(c3cccc(C(F)(F)F)c3)CC2)[nH]c1=O | 1% (inactive)
Cc1ccc(C)n1CCN1CCN(c2cc(=O)n(C3CCCCC3)c(=O)[nH]2)CC1 | 17%
O=c1cc(N2CCN(c3cccc(C(F)(F)F)n3)CC2)[nH]c(=O)n1C1CCCCC1 | 3% (inactive)
O=c1cc(N2CCN(c3ccc(F)cc3F)CC2)[nH]c(=O)n1C1CCCCC1 | 26%
CCn1c(=O)cc(N2CCN(c3ccc(F)cc3)CC2)[nH]c1=O | -7% (inactive)
CC1CCN(c2cc(=O)n(C3CCCCC3)c(=O)[nH]2)CC1 | 6% (inactive)
O=c1cc(N2CCC(Cc3ccccc3)CC2)[nH]c(=O)n1C1CCCCC1 | 26%
O=c1cc(N2CCN(c3cccc(Br)c3)CC2)[nH]c(=O)n1C1CCCCC1 | -4% (inactive)
O=c1cc(N2CCc3ccccc32)[nH]c(=O)n1C1CCCCC1 | -11% (inactive)
